Assay results as given in ChEMBL document CHEMBL1126794, “2-(Quinuclidin-3-yl)pyrido[4,3-b]indol-1-ones and isoquinolin-1-ones. Potent conformationally restricted 5-HT3 receptor antagonists” (J Med Chem, 1993).

Legend:
[1] = biological target: T1, Serotonin 3 (5-HT3) receptor (Rattus norvegicus, UniProt P35563+Q9JJ16); assay: Binding affinity against 5-hydroxytryptamine 3 (5-HT3) receptor in rat brain cortical membranes using radioligand [3H]quipazine; type: cell membranes
T1 sequence (P35563 whole entry): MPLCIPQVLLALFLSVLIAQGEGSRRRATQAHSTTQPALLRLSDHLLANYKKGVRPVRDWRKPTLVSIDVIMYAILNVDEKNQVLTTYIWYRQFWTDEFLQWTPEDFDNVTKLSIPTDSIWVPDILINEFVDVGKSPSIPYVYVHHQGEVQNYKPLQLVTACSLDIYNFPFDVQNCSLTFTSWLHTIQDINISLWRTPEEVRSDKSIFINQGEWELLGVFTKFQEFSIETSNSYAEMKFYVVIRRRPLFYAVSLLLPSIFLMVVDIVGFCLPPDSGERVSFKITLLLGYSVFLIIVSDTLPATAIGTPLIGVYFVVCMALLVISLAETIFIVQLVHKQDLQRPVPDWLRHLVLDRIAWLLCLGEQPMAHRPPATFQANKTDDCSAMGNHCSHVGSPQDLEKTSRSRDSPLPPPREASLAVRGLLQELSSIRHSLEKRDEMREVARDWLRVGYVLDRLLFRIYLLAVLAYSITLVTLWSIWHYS
T1 sequence (Q9JJ16 whole entry): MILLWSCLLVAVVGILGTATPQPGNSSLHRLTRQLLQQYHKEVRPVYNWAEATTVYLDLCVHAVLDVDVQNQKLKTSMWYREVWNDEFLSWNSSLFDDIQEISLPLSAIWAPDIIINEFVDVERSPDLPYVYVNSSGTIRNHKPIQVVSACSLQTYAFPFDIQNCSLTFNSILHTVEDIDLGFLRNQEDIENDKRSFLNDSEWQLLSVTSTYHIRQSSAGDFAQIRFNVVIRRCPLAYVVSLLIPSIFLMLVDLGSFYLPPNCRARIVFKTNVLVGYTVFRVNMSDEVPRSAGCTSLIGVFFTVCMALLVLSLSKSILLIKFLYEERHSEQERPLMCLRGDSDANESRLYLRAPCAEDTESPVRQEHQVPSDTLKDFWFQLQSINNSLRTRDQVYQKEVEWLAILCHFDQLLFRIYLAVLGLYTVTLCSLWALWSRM
Procedure, shortened: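 Rat cerebral cortex membranes, washed in 50 mM Tris pH 7.4, incubated 45 min at 25 °C in Tris-Krebs buffer pH 7.4 with 0.3–0.7 nM [3H]quipazine plus 0.1 μM paroxetine. Ten test concentrations from 1e-12 to 1e-4 M. Nonspecific binding defined with 1.0 μM racemic zacopride. Filtration, scintillation counting, IC50 by iterative fit, Ki by Cheng-Prusoff. Means of ≥3 determinations, or of two.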

Mustela putorius furo [2] = assay: Inhibition of emesis induced by peroral administration of cisplatin in 6 ferrets at 0.003 mg/kg (p<0.05); type: functional; conditions: route oral
Canis familiaris [3] = assay: Inhibition of emesis induced by peroral administration of cisplatin in 6 dogs at 0.003 mg/kg; type: functional, Canis lupus familiaris; conditions: route oral
Rattus norvegicus [4] = assay: Potency to inhibit bradycardiac effect measured by Von Bezold-Jarisch assay in 8 anesthetized rats; type: functional; conditions: read-out: ID50 (the source's name)
Procedure, shortened: (§1)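 Male Sprague-Dawley rats, 250–380 g, under urethane (1.5 g/kg ip), with cannulated trachea and femoral veins; heart rate recorded by ECG. Lowest consistent bradycardic dose of 2-methyl-5-HT titrated iv, then given every 12 min. Increasing iv doses given 5 min before each challenge, with saline vehicle group.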

Canis familiaris [5] = assay: Inhibition of emesis induced by intravenous administration of cisplatin in 6 dogs at 0.003 mg/kg (p<0.01); type: functional, Canis lupus familiaris
Canis familiaris [6] = assay: Inhibition of emesis induced by peroral administration of cisplatin in 6 dogs at 0.01 mg/kg (p<0.01); type: functional, Canis lupus familiaris; conditions: route oral
Mustela putorius furo [7] = assay: Inhibition of emesis induced by intravenous administration of cisplatin in 5 ferrets at 0.03 mg/kg (p<0.005); type: functional
Canis familiaris [8] = assay: Inhibition of emesis induced by intravenous administration of cisplatin in 6 dogs at 0.03 mg/kg (p<0.01); type: functional, Canis lupus familiaris
Mustela putorius furo [9] = assay: Inhibition of emesis induced by peroral administration of cisplatin in 5 ferrets at 0.03 mg/kg (p<0.005); type: functional; conditions: route oral
Mustela putorius furo [10] = assay: Inhibition of emesis induced by intravenous administration of cisplatin in 9 ferrets at 0.001 mg/kg; type: functional
Mustela putorius furo [11] = assay: Inhibition of emesis induced by intravenous administration of cisplatin in 5 ferrets at 0.003 mg/kg; type: functional
Mustela putorius furo [12] = assay: Inhibition of emesis induced by intravenous administration of cisplatin in 6 ferrets at 0.01 mg/kg (p<0.005); type: functional
Mustela putorius furo [13] = assay: Inhibition of emesis induced by peroral administration of cisplatin in 6 ferrets at 0.001 mg/kg; type: functional; conditions: route oral
Canis familiaris [14] = assay: Inhibition of emesis induced by peroral administration of cisplatin in 6 dogs at 0.03 mg/kg (p<0.01); type: functional, Canis lupus familiaris; conditions: route oral
Canis familiaris [15] = assay: Inhibition of emesis induced by peroral administration of cisplatin in 6 dogs at 0.1 mg/kg (p<0.01); type: functional, Canis lupus familiaris; conditions: route oral
Mustela putorius furo [16] = assay: Inhibition of emesis induced by intravenous administration of cisplatin in 6 ferrets at 0.1 mg/kg (p<0.005); type: functional
Canis familiaris [17] = assay: Inhibition of emesis induced by intravenous administration of cisplatin in 6 dogs at 0.001 mg/kg (p<0.05); type: functional, Canis lupus familiaris
Canis familiaris [18] = assay: Inhibition of emesis induced by peroral administration of cisplatin in 6 dogs at 0.001 mg/kg; type: functional, Canis lupus familiaris; conditions: route oral
Mustela putorius furo [19] = assay: Inhibition of emesis induced by peroral administration of cisplatin in 5 ferrets at 0.1 mg/kg (p<0.005); type: functional; conditions: route oral
Mustela putorius furo [20] = assay: Inhibition of emesis induced by peroral administration of cisplatin in 6 ferrets at 0.01 mg/kg (p<0.005); type: functional; conditions: route oral
Rattus norvegicus [21] = assay: Potency to inhibit bradycardiac effect measured by Von Bezold-Jarisch assay in 5 anesthetized rats; type: functional; conditions: read-out: ID50 (the source's name); procedure, shortened: as §1
Rattus norvegicus [22] = assay: Potency to inhibit bradycardiac effect measured by Von Bezold-Jarisch assay in 9 anesthetized rats; type: functional; design: ID50: unit not given here; procedure, shortened: as §1

**Q.** COc1cc(N)c(Cl)cc1C(=O)N[C@H]1CN2CCC1CC2 [(R)ZACOPRIDE] was tested. Which Ki [1] did it give?
**A.** The Ki was 3.16 nM.

**Q.** With O=c1c2ccccc2ccn1[C@@H]1CN2CCC1CC2 as the molecule, how does the Ki [1] read?
**A.** Its Ki is 3.98 nM.

**Q.** Which “No. of emetic episodes” value (Mustela putorius furo [2]) does the source give for Cl.O=C1c2cccc3c2[C@H](CCC3)CN1[C@@H]1CN2CCC1CC2 [PALONOSETRON HYDROCHLORIDE] here?
**A.** The value was 7.17.

**Q.** And the Ki [1]?
**A.** Its Ki is 0.0398 nM.

**Q.** And the “No. of emetic episodes” value (Canis familiaris [3])?
**A.** The value was 16.17.

**Q.** And the ED50 (Rattus norvegicus [4])?
**A.** The ED50 was 0.02 µg/kg.

**Q.** What about the “No. of emetic episodes” value (Canis familiaris [5]) of the same molecule?
**A.** Its value is 4.33.

**Q.** What about the “No. of emetic episodes” value (Canis familiaris [6]) of the same molecule?
**A.** The value was 4.

**Q.** What about the “No. of emetic episodes” value (Mustela putorius furo [7]) of the same molecule?
**A.** The value was 0.

**Q.** What about the “No. of emetic episodes” value (Canis familiaris [8]) of the same molecule?
**A.** The value was 1.33.

**Q.** What about the “No. of emetic episodes” value (Mustela putorius furo [9]) of the same molecule?
**A.** Its value is 1.8.

**Q.** What about the “No. of emetic episodes” value (Mustela putorius furo [10]) of the same molecule?
**A.** Its value is 9.67.

**Q.** And the “No. of emetic episodes” value (Mustela putorius furo [11])?
**A.** Its value is 0.6.

**Q.** And the “No. of emetic episodes” value (Mustela putorius furo [12])?
**A.** Its value is 0.

**Q.** And the “No. of emetic episodes” value (Mustela putorius furo [13])?
**A.** Its value is 15.17.

**Q.** And the “No. of emetic episodes” value (Canis familiaris [14])?
**A.** The value was 2.67.

**Q.** What about the “No. of emetic episodes” value (Canis familiaris [15]) of the same molecule?
**A.** Its value is 0.

**Q.** What about the “No. of emetic episodes” value (Mustela putorius furo [16]) of the same molecule?
**A.** The value was 0.17.

**Q.** What about the “No. of emetic episodes” value (Canis familiaris [17]) of the same molecule?
**A.** Its value is 7.17.

**Q.** What about the “No. of emetic episodes” value (Canis familiaris [18]) of the same molecule?
**A.** The value was 12.83.

**Q.** And the “No. of emetic episodes” value (Mustela putorius furo [19])?
**A.** The value was 0.8.

**Q.** What about the “No. of emetic episodes” value (Mustela putorius furo [20]) of the same molecule?
**A.** Its value is 2.17.

**Q.** How did the Ki [1] turn out when COc1cc(N)c(Cl)cc1C(=O)N[C@@H]1CN2CCC1CC2 was run?
**A.** Its Ki is 0.251 nM.

**Q.** For Cc1cccc(C(=O)N[C@@H]2CN3CCC2CC3)c1C, which Ki [1] is on record?
**A.** Its Ki is 158 nM.

**Q.** How did the ED50 (Rattus norvegicus [21]) turn out when O=c1c2c3ccccc3n3c2c(cn1[C@H]1CN2CCC1CC2)CCC3 was run?
**A.** The ED50 was over 2.41 µg/kg.

**Q.** Which Ki [1] does the source give for CCc1cccc(C(=O)N[C@@H]2CN3CCC2CC3)c1C here?
**A.** The Ki was 501 nM.

**Q.** With O=c1c2ccccc2ccn1C1CN2CCC1CC2 (configuration not stated) as the molecule, how does the Ki [1] read?
**A.** The Ki was 10 nM.

**Q.** For COc1cccc2c1CCN(C1CN3CCC1CC3)C2=O (configuration not stated), which Ki [1] is on record?
**A.** Its Ki is 0.2 nM.

**Q.** How did the Ki [1] turn out when O=C(N[C@@H]1CN2CCC1CC2)c1c2n(c3ccccc13)CCCCC2 was run?
**A.** The Ki was 5.01 nM.

**Q.** For O=c1c2cccc(Cl)c2ccn1[C@@H]1CN2CCC1CC2, which Ki [1] is on record?
**A.** Its Ki is 2.51 nM.

**Q.** For CN1C2CCC1CC(n1cc3c4c(cccc4c1=O)CCC3)C2 (configuration not stated), which Ki [1] is on record?
**A.** The Ki was 0.794 nM.

**Q.** What about the ED50 (Rattus norvegicus [4]) of the same molecule?
**A.** Its ED50 is 0.65 µg/kg.

**Q.** Which Ki [1] does the source give for Cl.O=c1c2cccc3c2c(cn1[C@@H]1CN2CCC1CC2)CCC3 here?
**A.** Its Ki is 0.158 nM.

**Q.** What about the ID50 (Rattus norvegicus [22]) of the same molecule?
**A.** The ID50 was 0.1.

**Q.** Which Ki [1] does the source give for O=C1c2cccc3c2[C@@H](CCC3)CN1[C@H]1CN2CCC1CC2 here?
**A.** Its Ki is 3.98 nM.

**Q.** With O=C1c2cccc3c2[C@@H](CCC3)CN1C1CN2CCC1CC2 (mixture of isomers) as the molecule, how does the Ki [1] read?
**A.** Its Ki is 0.316 nM.

**Q.** Which results are given for CCc1cccc2c(=O)n([C@@H]3CN4CCC3CC4)ccc12.Cl?
**A.** Ki [1]: 0.2 nM; ED50 (Rattus norvegicus [4]): 0.13 µg/kg

**Q.** Which Ki [1] does the source give for COc1ccc2c3c(cn(C4CN5CCC4CC5)c(=O)c13)CCC2 (configuration not stated) here?
**A.** The Ki was 158 nM.

**Q.** With Cl.O=c1c2cccc3c2c(cn1[C@@H]1CN2CCC1CC2)CCCC3 as the molecule, how does the Ki [1] read?
**A.** Its Ki is 0.398 nM.

**Q.** What about the ED50 (Rattus norvegicus [4]) of the same molecule?
**A.** The ED50 was 0.09 µg/kg.

**Q.** For Cc1cccc2c1CCN([C@@H]1CN3CCC1CC3)C2=O.Cl, which Ki [1] is on record?
**A.** Its Ki is 0.316 nM.

**Q.** And the ED50 (Rattus norvegicus [4])?
**A.** Its ED50 is 0.13 µg/kg.

**Q.** With O=C(NC1CN2CCC1CC2)c1c2n(c3ccccc13)CCCC2 (configuration not stated) as the molecule, how does the Ki [1] read?
**A.** The Ki was 2.51 nM.

**Q.** What does the source list for Cl.O=c1c2cccc3c2c(cn1C1CN2CCC1CC2)CC3 (configuration not stated)?
**A.** Ki [1]: 0.631 nM; ED50 (Rattus norvegicus [22]; Rattus norvegicus, read-out: ID50 (the source's name)): 0.18 µg/kg

**Q.** Which Ki [1] does the source give for O=c1c2ccccc2c(-c2ccccc2)cn1[C@@H]1CN2CCC1CC2 here?
**A.** Its Ki is 2.51 nM.
